The values that follow come from ChEMBL document CHEMBL2057101, “Fluorocyclines. 2. Optimization of the C-9 side-chain for antibacterial activity and oral efficacy” (J Med Chem, 2012).

Converted amounts (≈) assume the structure as drawn. Bounds are passed on as bounds.

One may read the MIC as the lowest concentration that inhibits growth of the organism. Read a low MIC as greater potency.

What all share (assay type): functional
For experiment [1], the system named is Staphylococcus aureus. Put plainly: Antibacterial activity against tetracycline-susceptible Staphylococcus aureus ATCC 13709 Smith isolate SA100. A digest of the protocol: (§1)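 Broth microdilution MIC following CLSI methods in cation-adjusted Mueller Hinton broth, prepared fresh and held at 4 °C before testing. Defibrinated horse blood added to the medium where appropriate. Runs accepted when quality control ranges for comparator antibiotics and ATCC QC strains were met.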

The subject of experiment [2] is Staphylococcus aureus. Put plainly: Antibacterial activity against tetracycline-resistant Staphylococcus aureus isolate SA161 expressing TetM gene. Summed up: as §1
Experiment [3] concerns Staphylococcus aureus. Put plainly: Antibacterial activity against tetracycline-resistant Staphylococcus aureus isolate SA158 expressing TetK gene.
Experiment [4] has as its system Streptococcus pneumoniae. Put plainly: Antibacterial activity against Streptococcus pneumoniae ATCC 49619 isolate 106. Summed up:
(§2)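 MIC by broth microdilution in liquid medium per CLSI, in cation-adjusted Mueller Hinton broth made fresh and held at 4 °C before testing. Horse blood (defibrinated) added to the medium where appropriate. Runs were accepted only when the comparator antibiotics and ATCC QC strains fell within their recommended ranges.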

Experiment [5] concerns Streptococcus pneumoniae. In words: Antibacterial activity against tetracycline-resistant Streptococcus pneumoniae isolate 160 expressing tetM gene.
In experiment [6] the test system is Escherichia coli. Put plainly: Antibacterial activity against Escherichia coli ATCC 25922 isolate 107. Summed up:
as §2

The subject of experiment [7] is Escherichia coli. Put plainly: Antibacterial activity against Escherichia coli isolate EC155 expressing tetA gene. A digest of the protocol:
as §2

The test system of experiment [8] is Staphylococcus aureus. Put plainly: Antibacterial activity against Staphylococcus aureus ATCC 13709 infected in CD-1 mouse assessed as increase in survival at 3 mg/kg, iv administered as single dose 1 hr post infection measured after 48 hrs post infection. A digest of the protocol: (§3)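 Mouse septicemia screen: S. aureus grown to log phase, diluted in 5% mucin to give 90% mortality within 48 h, inoculum 1.98 × 10⁶ CFU/mouse, 0.5 mL intraperitoneal into female CD-1 mice (18−20 g). Six mice per group. Single 30 mg/kg oral gavage or 3 mg/kg IV dose 1 h post infection. Infection controls received sterile water vehicle. Survival recorded at 48 h.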

In experiment [9] the test system is Staphylococcus aureus. Put plainly: Antibacterial activity against Staphylococcus aureus ATCC 13709 infected in CD-1 mouse assessed as increase in survival at 30 mg/kg, po administered as single dose 1 hr post infection measured after 48 hrs post infection. A digest of the protocol:
as §3

The subject of the next experiment is Klebsiella pneumoniae. In words: Antibacterial activity against Klebsiella pneumoniae ATCC 13883. Summed up: as §2
The subject of experiment [10] is Staphylococcus aureus. In words: Antibacterial activity against Staphylococcus aureus ATCC 13709 infected in po dosed CD-1 mouse assessed as increase in survival administered as single dose 1 hr post infection measured after 48 hrs post infection. The conditions noted are these: ATCC 13709, po, read-out: PD50.

For `CCN1CCC[C@H]1C(=O)Nc1cc(F)c2c(c1O)C(=O)C1=C(O)[C@]3(O)C(=O)C(C(N)=O)=C(O)[C@@H](N(C)C)[C@@H]3C[C@@H]1C2`, the MIC in the experiment with Staphylococcus aureus [1] is 0.031 µg/mL (≈ 0.0541 µM); in the experiment on Staphylococcus aureus [2], 0.13 µg/mL (≈ 0.227 µM); with Staphylococcus aureus [3], 0.031 µg/mL (≈ 0.0541 µM); against Streptococcus pneumoniae [4], at most 0.016 µg/mL; in the experiment with Streptococcus pneumoniae [5], at most 0.016 µg/mL; in the experiment with Escherichia coli [6] it was 0.13 µg/mL (≈ 0.227 µM). Also, 4 µg/mL (≈ 6.99 µM) was the least that counted as inhibitory against Escherichia coli [7] (MIC). Moreover, the survival at 3 mg/kg with Staphylococcus aureus [8] turned out to be 67%. The survival at 30 mg/kg in the experiment on Staphylococcus aureus [9] amounted to 40%.
Take `CN(C)[C@@H]1C(O)=C(C(N)=O)C(=O)[C@@]2(O)C(O)=C3C(=O)c4c(O)c(NC(=O)[C@@H]5C[C@H](F)CN5C)cc(F)c4C[C@H]3C[C@@H]12`: the MIC was 0.13 µg/mL (≈ 0.225 µM) in the experiment with Staphylococcus aureus [1]; 0.5 µg/mL (≈ 0.867 µM) in the experiment on Staphylococcus aureus [2]; 0.063 µg/mL (≈ 0.109 µM) with Staphylococcus aureus [3]; 0.016 µg/mL (≈ 0.0278 µM) against Streptococcus pneumoniae [4]; 0.016 µg/mL (≈ 0.0278 µM) against Streptococcus pneumoniae [5]; 2 µg/mL (≈ 3.47 µM) with Escherichia coli [6]. The MIC against Escherichia coli [7] was over 32 µg/mL; in the experiment with Klebsiella pneumoniae it was 16 µg/mL (≈ 27.8 µM). For the same compound, the survival at 3 mg/kg in the experiment on Staphylococcus aureus [8] is 83%. Further, in the experiment on Staphylococcus aureus [9], the survival at 30 mg/kg was found to be 33%.
Regarding `CN(C)[C@@H]1C(O)=C(C(N)=O)C(=O)[C@@]2(O)C(O)=C3C(=O)c4c(O)c(NC(=O)c5ccccn5)cc(F)c4C[C@H]3C[C@@H]12`, the MIC in the experiment with Staphylococcus aureus [1] was 0.13 µg/mL (≈ 0.235 µM); in the experiment with Staphylococcus aureus [2], 0.13 µg/mL (≈ 0.235 µM); in the experiment on Staphylococcus aureus [3], 0.13 µg/mL (≈ 0.235 µM); in the experiment with Streptococcus pneumoniae [4], 4 µg/mL (≈ 7.24 µM); against Streptococcus pneumoniae [5], 8 µg/mL (≈ 14.5 µM); against Escherichia coli [6], over 32 µg/mL. Besides, the MIC in the experiment with Escherichia coli [7] and against Klebsiella pneumoniae was over 32 µg/mL each time. The survival at 3 mg/kg in the experiment on Staphylococcus aureus [8] amounted to 0%. Also, the survival at 30 mg/kg in the experiment on Staphylococcus aureus [9] stood at 0%. For the same compound, the ED50 in the experiment with Staphylococcus aureus [10] is over 30 mg/kg.
`CN(C)c1cc(F)c2c(c1O)C(=O)C1=C(O)[C@]3(O)C(=O)C(C(N)=O)=C(O)[C@@H](N(C)C)[C@@H]3C[C@@H]1C2`: the MIC in the experiment with Staphylococcus aureus [1] was 1 µg/mL (≈ 2.1 µM); against Staphylococcus aureus [2], 4 µg/mL (≈ 8.41 µM); with Staphylococcus aureus [3], 4 µg/mL (≈ 8.41 µM); against Streptococcus pneumoniae [4], 0.25 µg/mL (≈ 0.526 µM); against Streptococcus pneumoniae [5], 4 µg/mL (≈ 8.41 µM); against Escherichia coli [6] it was 4 µg/mL (≈ 8.41 µM). For the same compound, the MIC turned out to be 32 µg/mL (≈ 67.3 µM) in the experiment with Escherichia coli [7] and 8 µg/mL (≈ 16.8 µM) in the experiment on Klebsiella pneumoniae.
As to `CN(C)[C@@H]1C(O)=C(C(N)=O)C(=O)[C@@]2(O)C(O)=C3C(=O)c4c(O)c(NC(=O)c5ccn(C)n5)cc(F)c4C[C@H]3C[C@@H]12`, the MIC in the experiment on Staphylococcus aureus [1] was 0.5 µg/mL (≈ 0.9 µM); in the experiment with Staphylococcus aureus [2], 0.5 µg/mL (≈ 0.9 µM); in the experiment on Staphylococcus aureus [3], 1 µg/mL (≈ 1.8 µM); in the experiment on Streptococcus pneumoniae [4], 1 µg/mL (≈ 1.8 µM); against Streptococcus pneumoniae [5], 2 µg/mL (≈ 3.6 µM); in the experiment on Escherichia coli [6], over 32 µg/mL. The MIC against Escherichia coli [7] and against Klebsiella pneumoniae was over 32 µg/mL in each case.
For the compound `CN(C)[C@@H]1C(O)=C(C(N)=O)C(=O)[C@@]2(O)C(O)=C3C(=O)c4c(O)c(NC(=O)c5nccs5)cc(F)c4C[C@H]3C[C@@H]12`, the MIC is 0.063 µg/mL (≈ 0.113 µM) in the experiment with Staphylococcus aureus [1]; 0.13 µg/mL (≈ 0.233 µM) in the experiment with Staphylococcus aureus [2]; 0.063 µg/mL (≈ 0.113 µM) against Staphylococcus aureus [3]; 2 µg/mL (≈ 3.58 µM) in the experiment with Streptococcus pneumoniae [4]; 4 µg/mL (≈ 7.16 µM) against Streptococcus pneumoniae [5]; over 32 µg/mL in the experiment on Escherichia coli [6]. Besides, the MIC with Escherichia coli [7] and in the experiment with Klebsiella pneumoniae was over 32 µg/mL each time. For the same compound, in the experiment on Staphylococcus aureus [8], the survival at 3 mg/kg is 17%. The survival at 30 mg/kg in the experiment on Staphylococcus aureus [9] stood at 0%.
As to `CN(C)[C@@H]1C(O)=C(C(N)=O)C(=O)[C@@]2(O)C(O)=C3C(=O)c4c(O)c(NC(=O)[C@@H]5CCN5)cc(F)c4C[C@H]3C[C@@H]12`, the MIC in the experiment on Staphylococcus aureus [1] came out at 0.25 µg/mL (≈ 0.471 µM); in the experiment on Staphylococcus aureus [2] it was 0.13 µg/mL (≈ 0.245 µM); in the experiment with Staphylococcus aureus [3] it was 0.5 µg/mL (≈ 0.942 µM); in the experiment on Streptococcus pneumoniae [4] it was 0.16 µg/mL (≈ 0.302 µM); against Streptococcus pneumoniae [5], 0.031 µg/mL (≈ 0.0584 µM); against Escherichia coli [6] it was 0.25 µg/mL (≈ 0.471 µM). Moreover, the MIC was 16 µg/mL (≈ 30.2 µM) with Escherichia coli [7] and 1 µg/mL (≈ 1.88 µM) against Klebsiella pneumoniae.
In the case of `CN(C)[C@@H]1C(O)=C(C(N)=O)C(=O)[C@@]2(O)C(O)=C3C(=O)c4c(O)c(NS(=O)(=O)c5ccccc5)cc(F)c4C[C@H]3C[C@@H]12`, the MIC against Staphylococcus aureus [1] was 0.5 µg/mL (≈ 0.851 µM); against Staphylococcus aureus [2], 1 µg/mL (≈ 1.7 µM); with Staphylococcus aureus [3], 0.5 µg/mL (≈ 0.851 µM); with Streptococcus pneumoniae [4], 0.25 µg/mL (≈ 0.425 µM); against Streptococcus pneumoniae [5], 0.25 µg/mL (≈ 0.425 µM); against Escherichia coli [6], 32 µg/mL (≈ 54.5 µM). In addition, the MIC in the experiment on Escherichia coli [7] and in the experiment on Klebsiella pneumoniae was over 32 µg/mL each time.
`CN(C)[C@@H]1C(O)=C(C(N)=O)C(=O)[C@@]2(O)C(O)=C3C(=O)c4c(O)c(NS(=O)(=O)c5cccs5)cc(F)c4C[C@H]3C[C@@H]12`: the MIC was 0.5 µg/mL (≈ 0.842 µM) in the experiment on Staphylococcus aureus [1]; 1 µg/mL (≈ 1.68 µM) in the experiment with Staphylococcus aureus [2]; 0.5 µg/mL (≈ 0.842 µM) in the experiment with Staphylococcus aureus [3]; 0.25 µg/mL (≈ 0.421 µM) against Streptococcus pneumoniae [4]; 1 µg/mL (≈ 1.68 µM) against Streptococcus pneumoniae [5]; over 32 µg/mL against Escherichia coli [6]. Also, the MIC against Escherichia coli [7] and against Klebsiella pneumoniae was over 32 µg/mL each time.
